Assay outcomes deposited in PubChem BioAssay by several laboratories.
HCV core dimer – blocks dimerization of HCV core protein | 0.33% of 300,000 active | AID 1899 | TR-FRET GST/Flag-core106 dimerization, 1536-well | inhibition, % at 5 µM;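 active = inhibition above the mean of all tested compounds plus 3 SD, set per screening campaign, cut at about 45% in these data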
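Material: GST/Flag-tagged HCV core106 proteins. Incubation: 4 h, 22.5 °C incubation. Read-out basis: inhibition (%) from 671 over 617 nm ratio. Measured by: TR-FRET, excitation 340 nm, emission 617 and 671 nm.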
Tb MetRS inh – blocks T. brucei methionyl-tRNA synthetase activity; AID 624268; 0.4% of 360,000 active; purified T. brucei MetRS, ATP depletion, Kinase-Glo luminescence; inhibition, % at 11.9 µM;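 active = inhibition above a per-plate cutoff of the control wells' mean inhibition plus 3 SD, cut at about 5.5% in these data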;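 also: 0% = DMSO wells median and 100% = median of wells with control inhibitor compound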
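System: purified T. brucei MetRS enzyme / Detection: Kinase-Glo luciferase luminescence reporting remaining unconsumed ATP / Medium: HEPES buffer with MgCl2, KCl, DTT, spermine, BSA, pyrophosphatase / Replication: singlicate, one well per compound / Evaluation: percent inhibition relative to median high and low control wells / Schedule: 2 h aminoacylation at 25 °C after 15 min preincubation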
Lipid droplet – modulators of hepatic lipid droplet formation | 0.4% of 240,000 active | AML12 mouse hepatocytes, oleate lipid droplets, BODIPY imaging | inhibition, % at 6.5 µM | AID 1656;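 active = lipid droplet intensity inhibited by at least 50%, with more than 500 cells counted; inconclusive = wells with under 300 cells, treated as cytotoxic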
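Assay system: AML12 mouse liver cells | Compound dosing: One dose, 6.5 µM compound | Read-out basis: Droplet intensity reduction, % inhibition | Measured by: Fluorescence imaging, 20x objective, two fields per well | Schedule: Overnight treatment with compound plus oleate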
NS3 helicase inh – blocks Hepatitis C virus NS3 helicase unwinding. 0.56% of 290,000 active. NS3 helicase DNA unwinding, Cy5 molecular beacon fluorescence. inhibition, % at 10.9 µM;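 active = inhibition above the mean of all tested compounds plus 3 SD, set per campaign, cut at about 35% in these data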;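 also: 0% = DMSO wells and 100% = thioflavine S control wells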
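test system = hepatitis C virus NS3 helicase domain fragment enzyme | reagent = annealed dual-labelled DNA beacon duplex, ATP-started | times = 1 h at 25 °C | detection = Cy5 fluorescence, 0 and 60 min reads | read-out basis = percent inhibition from t60/t0 fluorescence ratio | control set = DMSO and thioflavine S | replication = one well per compound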
* = called active by the depositor; ? = inconclusive; nt = not tested or not shown. A selection: hits, their analogues and other compounds. The true share with any hit is near 1.3%.

SMILES	HCV core dimer	Tb MetRS inh	Lipid droplet	NS3 helicase inh
Cc1cc(NC(=O)c2ccccc2F)cc(C)c1OCC(=O)N1CCOCC1	-1	0	1	1
O=C(CSc1nc2ncc(Br)cc2[nH]1)Nc1ccc2c(c1)OCO2	13	67*	nt	-2
COC(=O)C[C@H]1C=C[C@H](NC(=O)Nc2ccccc2)[C@@H](CO)O1	nt	0	nt	nt
COc1ccc(/C=N/NC(=O)c2nc(Cl)c(Cl)c(N)c2Cl)cc1COc1ccc(F)cc1F	53*	0	nt	10
COc1cc(N2CCOCC2)ccc1C=C(C#N)C#N	6	0	2	-4
COc1ccc(NC(=O)C(C)Sc2nnc3c4c(nc(-c5ccc(OC)cc5)n23)CC(C)(C)OC4)cc1 (stereo not drawn)	3	-1	52*	-5
CCOC(=O)c1c(N)sc2c1CCSC2	55*	-2	2	11
O=[N+]([O-])c1ccc(/C([O-])=C(/C(=S)NCc2ccco2)[n+]2ccccc2)cc1	52*	0	-3	6
O=C(c1cccc(-n2cccc2)c1)N1CCN(S(=O)(=O)c2ccccc2)CC1	65*	0	nt	nt
CCc1cc(=O)oc2cc(C)c(CN3CCCC(C)C3)c(O)c12 (stereo not drawn)	61*	0	-10	25
O=C1C2C3CCCC3=C3CCCC3C2C(=O)N1c1ccc(Cl)cc1 (stereo not drawn)	52*	-1	5	9
Cc1cccc(/C=C2\CCC(C3CCCC3)C2=O)c1 (stereo not drawn)	6	0	2	2
Cc1ccccc1N=Nc1ccc(O)c2ncccc12	-4	-1	8	8
CC1CCc2sc(C(=O)OCC(=O)NC(C)C)cc2C1 (stereo not drawn)	-1	-1	12	-10
CC(=O)C1=C(O)C(=O)N(c2ccc(O)cc2)C1c1ccc(Cl)cc1 (stereo not drawn)	4	-1	-8	8
CC1=NN(c2ccccc2)C(=O)/C1=C\c1ccc(Oc2ccc([N+](=O)[O-])cc2[N+](=O)[O-])cc1	61*	1	6	12
COc1ccc2cc3c(N)nn(C(=O)c4ccc(Cl)c([N+](=O)[O-])c4)c3nc2c1	48*	0	-3	11
Cc1ccccc1CSCCNC(=O)Nc1ccccc1	6	5	-26	-8
C=COC(=O)CSc1snc(SCC(=O)OC)c1C#N	89*	0	-9	6
COCCn1c(C)cc(C(=O)COC(=O)c2cc3c(s2)CCC3)c1C	79*	-3	nt	22
Nc1ccn(CCCNC2CCN(Cc3ccccc3)CC2)c(=O)n1	nt	0	nt	nt
CCCCNS(=O)(=O)c1ccc2nc(SCC(N)=O)[nH]c2c1	-2	1	-17	-1
COc1ccccc1NC(=O)c1ccc(SCC(=O)NCc2ccccc2Cl)c([N+](=O)[O-])c1	53*	-1	-6	3
O=C(NNC(=O)c1cc2cc3ccccc3nc2s1)c1cccc(Cl)c1	58*	-1	nt	2
COc1ccccc1NC(=O)Cn1cc(C(=O)C(=O)N2CCOCC2)c2ccccc21	-14	0	1	-5
SMILES	HCV core dimer	Tb MetRS inh	Lipid droplet	NS3 helicase inh
OCCNc1c2ccccc2nc2c(F)c(F)c(F)c(F)c12	-6	0	10	9
C/C(=N\Nc1nc(-c2cc(C)ccc2C)cs1)c1cc2ccccc2oc1=O	57*	-1	-11	20
O=C(NCCc1c[nH]c2ccccc12)OC1CC2CC1[C@H]1CCCCN1C2=O (stereo partly drawn)	nt	-1	nt	nt
COc1ccc(Cl)cc1NC(=O)c1cc(-c2ccco2)on1	63*	0	-4	18
Cc1ccccc1S(=O)(=O)N1C[C@@H]2C(C(=O)C[C@@H]3C(=O)N(C)C(=O)[C@@H]32)[C@@H]1c1ccc(Cl)cc1 (stereo partly drawn)	nt	0	nt	nt
N#C/C(=C\c1ccco1)C(=O)Nn1cnnc1	-3	-1	2	-12
O=C(Cn1cnc2sc(-c3ccccc3)cc2c1=O)NCc1ccco1	65*	-2	-62	13
CCOc1ccccc1Nc1nc(N)nc(CN2CCCCC2C)n1 (stereo not drawn)	-4	-2	-9	-4
CCc1nn2c(=O)cc(COc3ccc(/C=C4\C(=N)N5N=C(C)SC5=NC4=O)cc3)nc2s1	47*	0	4	12
O=C(O)CCCNc1cc(N2CCC3(CC2)OCCO3)c2noc3c2c1C(=O)c1ccccc1-3	-32	nt	nt	37*
COc1ccc(/C=N/NC(=O)c2nc(Cl)c(Cl)c(N)c2Cl)cc1COc1ccccc1F	57*	-1	nt	-2
CC[C@]12C(=O)N(C)C[C@H]([C@@H]3C(=O)N(C)C(=O)[C@@H]31)N2C(=O)c1ccc(C)cc1	nt	0	nt	nt
Cc1cccc(C)c1NC(=O)C1(C)CN(S(C)(=O)=O)CC(=O)N1CCCn1ccnc1 (stereo not drawn)	nt	0	nt	nt
CCN(CC)CCNC(=O)c1ccc2c(c1NCCO)C(=O)c1ccccc1C2=O	-24	0	23	-10
COc1ccccc1CNC(=O)CSc1ccc(-c2ccccn2)nn1	56*	0	3	-2
Cc1ccc(S(=O)(=O)N2CCN(C(=O)c3cccc(-n4cccc4)c3)CC2)cc1	31	0	nt	nt
Cc1cccc(C)c1NC(=O)C(c1ccncc1)n1c(=O)c(-c2ccco2)nc2ccccc21 (stereo not drawn)	nt	-1	nt	nt
O=C(Nc1ccc(Oc2ccccc2)cc1)c1csc(COCCO)n1	nt	0	nt	nt
Cc1ccc(-c2csc3ncnc(OCC(=O)NC(=O)NCc4ccco4)c23)cc1	49*	0	nt	4
COc1ccccc1C1(CC(=O)Nc2nccs2)CCOC(C(C)C)C1 (stereo not drawn)	0	-1	nt	-7
Cc1ccc([C@H]2N[C@]3(CCCN(Cc4ccc(Cl)cc4)C3=O)[C@H]3C(=O)N(Cc4ccccc4)C(=O)[C@@H]23)cc1	nt	-1	nt	nt
O=C(NC(C(=O)N/N=C/c1c2ccccc2cc2ccccc12)c1n[nH]c(=O)c2ccccc12)c1ccccc1 (stereo not drawn)	47*	-1	nt	-28
O=C(N/N=C/c1cccc(F)c1)c1cc(-c2ccco2)nc2ccccc12	74*	-1	nt	40*
COc1ccc(OCC(=O)Nc2ccc(NC(=O)c3cccs3)cc2)cc1	12	0	-12	9
CN(C)/C=C/C(=O)/C=C/c1cn(-c2ncc(C(F)(F)F)cc2Cl)c2ccccc12	58*	-1	0	28
CC1(C(=O)N2Cc3ccccc3C2)CCN1C(=O)C1(c2ccc(Cl)cc2)CC1 (stereo not drawn)	nt	-1	nt	nt
